Test results published in ChEMBL document CHEMBL1145901, “A novel ergot alkaloid as a 5-HT(1A) inhibitor produced by Dicyma sp” (J Med Chem, 2003).

Experiments:
[1] = target: T1, 5-hydroxytryptamine receptor 1A (Homo sapiens) (UniProt P08908); test: Intrinsic activity for human 5-hydroxytryptamine 1A receptors HEK 293 cell membranes using [35S]GTP gamma-S; type: functional; details: HEK293
T1 sequence (whole entry): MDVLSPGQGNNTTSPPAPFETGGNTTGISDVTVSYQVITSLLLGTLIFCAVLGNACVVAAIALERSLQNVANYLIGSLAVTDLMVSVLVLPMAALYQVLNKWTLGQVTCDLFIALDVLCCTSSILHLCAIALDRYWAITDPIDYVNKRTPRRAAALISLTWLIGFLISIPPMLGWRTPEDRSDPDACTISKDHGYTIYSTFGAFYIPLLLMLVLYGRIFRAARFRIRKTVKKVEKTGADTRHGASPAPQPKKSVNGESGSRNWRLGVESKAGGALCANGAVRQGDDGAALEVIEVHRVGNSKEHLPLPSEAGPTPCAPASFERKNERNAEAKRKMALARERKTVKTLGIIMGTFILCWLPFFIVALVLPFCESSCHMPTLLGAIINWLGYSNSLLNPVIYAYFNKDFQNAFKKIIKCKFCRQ
Summary of the method: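 Membranes from 10^6 HEK293 cells were preincubated with compound for 30 min at 30 °C in 20 mM HEPES pH 7.4 with 3 mM MgCl2, 100 mM NaCl, 10 μM GDP and 0.2 mM ascorbate. [35S]GTPγS (100 pM assay concentration) was then added for 30 min at 30 °C. Nonspecific binding used unlabeled GTPγS. Samples were filtered on GF/B and counted by scintillation. Intrinsic activity is relative to 5-HT; four to seven independent experiments.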

[2] = target: T1, 5-hydroxytryptamine receptor 1A (Homo sapiens); test: (§1) Binding affinity against human 5-hydroxytryptamine 1A receptors HEK 293 cell membranes using [35S]GTP gamma-S; type: functional; details: HEK293
[3] = target: T2, 5-hydroxytryptamine receptor 1A (Homo sapiens, UniProt P08908); test: as §1; type: functional, HEK293
T2 sequence (P08908 whole entry): T1 sequence (whole entry)

[4] = target: T2, 5-hydroxytryptamine receptor 1A; test: Binding affinity against 5-hydroxytryptamine 1A human cloned receptors in HEK293 cells; type: cell-based
Summary of the method: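 Human 5-HT1A stably expressed in HEK 293 cells. Membranes were homogenised in ice-cold 50 mM Tris (pH 7.7 at 25 °C) and stored at -70 °C. Binding was measured as displacement of [3H]-8-OH-DPAT. IC50 came from a four-parameter logistic fit of cpm and was converted to Ki by Cheng-Prusoff. Values are the mean of at least two determinations.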

[5] = target: T3, 5-hydroxytryptamine receptor 2A (Homo sapiens, UniProt P28223); test: Binding affinity against 5-hydroxytryptamine 2A receptor human cloned receptors in HEK 293 cells using [3H]ketanserin as radioligand; type: cell-based, HEK293
[6] = target: T4, 5-hydroxytryptamine receptor 2C (Homo sapiens, UniProt P28335); test: Binding affinity against 5-hydroxytryptamine 2C receptor human cloned receptors in HEK 293 cells using [3H]mesulergine as radioligand; type: cell-based, HEK293
T4 sequence (P28335 whole entry): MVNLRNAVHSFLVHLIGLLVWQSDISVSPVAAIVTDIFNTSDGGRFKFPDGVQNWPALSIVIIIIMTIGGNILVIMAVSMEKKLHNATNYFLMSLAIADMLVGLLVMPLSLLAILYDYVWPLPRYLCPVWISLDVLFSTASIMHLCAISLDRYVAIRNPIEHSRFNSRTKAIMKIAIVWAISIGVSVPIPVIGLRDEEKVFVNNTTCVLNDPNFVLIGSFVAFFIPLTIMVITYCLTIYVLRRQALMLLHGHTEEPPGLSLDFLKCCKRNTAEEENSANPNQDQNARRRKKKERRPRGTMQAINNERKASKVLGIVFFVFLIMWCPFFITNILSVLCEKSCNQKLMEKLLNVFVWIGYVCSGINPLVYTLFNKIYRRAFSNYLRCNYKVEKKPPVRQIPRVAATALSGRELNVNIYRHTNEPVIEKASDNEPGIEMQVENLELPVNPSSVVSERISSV

[7] = target: 5-hydroxytryptamine receptor 7 (Homo sapiens, UniProt P34969); test: Binding affinity against 5-hydroxytryptamine 7 human receptors
[8] = target: 5-hydroxytryptamine receptor 6 (Homo sapiens, UniProt P50406); test: Binding affinity against 5-hydroxytryptamine 6 human cloned receptors in HeLa cells using [3H]LSD as radioligand; type: cell-based
[9] = target: T5, 5-hydroxytryptamine receptor 1B (Homo sapiens, UniProt P28222); test: Binding affinity against human 5-hydroxytryptamine 1B receptor cloned receptors in CHO cells using [3H]5-CT as radioligand; type: cell-based
Summary of the method: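 Membranes from CHO cells expressing human 5-HT1B, in 50 mM Tris-HCl pH 7.4 with 0.1% ascorbate, 10 μM pargyline, 0.5 mM EDTA and 10 mM MgCl2. Compound in DMSO was preincubated 15 min at RT, then 10 nM stock [3H]-5-CT was added for 30-45 min at 37 °C. Filtration on PEI-treated GF/C, scintillation counting; 200 μM 5-HT (stock) defined nonspecific binding. Four-parameter IC50, Cheng-Prusoff Ki, mean of at least two determinations.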

[10] = target: T5, 5-hydroxytryptamine receptor 1B; test: Binding affinity against human 5-hydroxytryptamine 1B receptor cloned receptors in CHO cells; type: cell-based
Summary of the method: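 Human 5-HT1B-expressing CHO cell membranes were homogenized in ice-cold 50 mM Tris (pH 7.7) and stored at -70 °C. They were resuspended in 50 mM Tris-HCl pH 7.4 containing 0.1% ascorbate, 10 μM pargyline, 0.5 mM EDTA and 10 mM MgCl2. Compound in DMSO was preincubated with membranes for 15 min at RT. [3H]-5-CT (added from 10 nM) was then incubated 30-45 min at 37 °C. Samples were filtered and counted by scintillation. Nonspecific binding used 5-HT. IC50 came from a four-parameter fit; Ki by Cheng-Prusoff. Results are means of ≥2 determinations.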

[11] = target: T2, 5-hydroxytryptamine receptor 1A; test: Binding affinity against 5-hydroxytryptamine 1A human cloned receptors in HEK293 cells using [3H]8-OH-DPAT as radioligand; type: cell-based
[12] = target: T5, 5-hydroxytryptamine receptor 1B; test: Binding affinity against cloned human 5-hydroxytryptamine 1B receptor in CHO cells using [3H]5-CT as radioligand; type: cell-based
[13] = target: T3, 5-hydroxytryptamine receptor 2A; test: Binding affinity against 5-hydroxytryptamine 2A receptor human cloned receptorswithouteffect in HEK 293 cells using [3H]ketanserin as radioligand; type: cell-based, HEK293
[14] = target: T4, 5-hydroxytryptamine receptor 2C; test: Binding affinity against 5-hydroxytryptamine 2C receptor human cloned receptorswithouteffect in HEK 293 cells using [3H]mesulergine as radioligand; type: cell-based, HEK293
Summary of the method: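 Filtration binding on membranes from cells stably expressing the human cloned receptor, homogenized in ice-cold 50 mM Tris (pH 7.7). Assay buffer was 50 mM Tris-HCl pH 7.4 with 0.1% ascorbic acid, 10 μM pargyline, 0.5 mM EDTA and 10 mM MgCl2. Compound in DMSO was preincubated 15 min at room temperature, then radioligand was added for 30-45 min at 37 °C. Read-out was scintillation counting. IC50 came from a four-parameter logistic fit and Ki from Cheng-Prusoff; values are the mean of at least two determinations.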

[15] = target: D(2) dopamine receptor (Homo sapiens, UniProt P14416); test: Binding affinity against human Dopamine receptor D2 in CHO cells using [125I]iodosulpiride; type: cell-based
D(2) dopamine receptor, sequence (P14416 whole entry): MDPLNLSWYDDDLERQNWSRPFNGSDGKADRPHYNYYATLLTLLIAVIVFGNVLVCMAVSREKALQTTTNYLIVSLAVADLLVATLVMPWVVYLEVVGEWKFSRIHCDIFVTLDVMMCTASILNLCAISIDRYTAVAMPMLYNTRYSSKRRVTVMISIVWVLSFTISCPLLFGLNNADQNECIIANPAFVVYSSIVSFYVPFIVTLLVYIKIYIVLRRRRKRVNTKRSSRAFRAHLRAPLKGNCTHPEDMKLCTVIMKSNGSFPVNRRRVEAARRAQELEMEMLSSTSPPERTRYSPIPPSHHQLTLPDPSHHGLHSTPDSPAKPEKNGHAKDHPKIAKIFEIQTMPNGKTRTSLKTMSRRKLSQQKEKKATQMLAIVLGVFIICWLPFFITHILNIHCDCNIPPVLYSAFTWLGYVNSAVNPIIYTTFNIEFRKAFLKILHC

T5 sequence (P28222 whole entry): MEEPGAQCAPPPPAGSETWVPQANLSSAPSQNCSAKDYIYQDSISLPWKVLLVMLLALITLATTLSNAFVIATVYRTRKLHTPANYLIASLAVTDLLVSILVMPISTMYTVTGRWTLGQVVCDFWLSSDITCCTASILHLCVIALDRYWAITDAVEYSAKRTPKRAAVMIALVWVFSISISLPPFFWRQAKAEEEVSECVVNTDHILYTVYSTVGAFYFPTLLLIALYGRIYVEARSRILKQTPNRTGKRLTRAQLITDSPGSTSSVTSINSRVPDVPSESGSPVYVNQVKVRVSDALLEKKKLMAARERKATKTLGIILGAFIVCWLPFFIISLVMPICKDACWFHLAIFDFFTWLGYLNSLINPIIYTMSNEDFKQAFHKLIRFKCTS
5-hydroxytryptamine receptor 6, sequence (P50406 whole entry): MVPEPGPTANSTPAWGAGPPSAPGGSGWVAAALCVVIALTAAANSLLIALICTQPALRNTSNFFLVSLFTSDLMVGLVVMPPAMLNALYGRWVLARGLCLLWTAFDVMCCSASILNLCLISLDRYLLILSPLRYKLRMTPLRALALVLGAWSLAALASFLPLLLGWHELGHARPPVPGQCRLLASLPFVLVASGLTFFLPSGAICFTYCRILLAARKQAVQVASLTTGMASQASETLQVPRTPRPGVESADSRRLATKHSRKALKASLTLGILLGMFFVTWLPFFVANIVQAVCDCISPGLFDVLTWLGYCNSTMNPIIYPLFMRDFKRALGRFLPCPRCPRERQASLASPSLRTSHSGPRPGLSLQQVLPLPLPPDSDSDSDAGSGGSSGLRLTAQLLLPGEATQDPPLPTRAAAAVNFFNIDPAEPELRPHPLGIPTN
T3 sequence (P28223 whole entry): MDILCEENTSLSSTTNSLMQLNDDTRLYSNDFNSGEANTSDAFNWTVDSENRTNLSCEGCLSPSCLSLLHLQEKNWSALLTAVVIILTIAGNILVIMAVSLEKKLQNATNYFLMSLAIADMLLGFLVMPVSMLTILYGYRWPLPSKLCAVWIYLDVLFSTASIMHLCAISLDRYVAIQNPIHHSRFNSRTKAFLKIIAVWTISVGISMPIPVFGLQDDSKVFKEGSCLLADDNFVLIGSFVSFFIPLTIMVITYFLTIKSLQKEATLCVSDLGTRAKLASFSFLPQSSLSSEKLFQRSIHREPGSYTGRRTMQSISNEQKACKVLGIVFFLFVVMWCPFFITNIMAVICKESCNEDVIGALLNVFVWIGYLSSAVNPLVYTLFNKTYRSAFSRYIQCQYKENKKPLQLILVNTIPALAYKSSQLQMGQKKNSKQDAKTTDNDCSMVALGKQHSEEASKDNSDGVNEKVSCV
5-hydroxytryptamine receptor 7, sequence (P34969 whole entry): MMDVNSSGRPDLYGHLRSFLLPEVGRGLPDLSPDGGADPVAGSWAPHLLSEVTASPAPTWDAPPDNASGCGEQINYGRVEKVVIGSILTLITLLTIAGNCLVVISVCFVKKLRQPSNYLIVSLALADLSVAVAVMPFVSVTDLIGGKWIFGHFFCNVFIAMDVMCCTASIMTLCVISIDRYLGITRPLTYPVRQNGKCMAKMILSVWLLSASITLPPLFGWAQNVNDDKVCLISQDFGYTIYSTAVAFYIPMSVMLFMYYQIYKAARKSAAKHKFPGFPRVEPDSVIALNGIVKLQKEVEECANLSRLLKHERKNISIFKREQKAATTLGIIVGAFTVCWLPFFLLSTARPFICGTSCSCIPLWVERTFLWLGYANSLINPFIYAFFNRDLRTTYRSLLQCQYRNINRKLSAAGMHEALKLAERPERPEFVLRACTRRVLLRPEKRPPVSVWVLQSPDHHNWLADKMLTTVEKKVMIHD

Compound	Intrinsic activity [1]	Emax [2]	Stimulation [2]	EC50 [3] [nM]	Ki [5] [nM]	Ki [7] [nM]	Ki [8] [nM]	also measured
CN1CCN(c2cc3c(cc2Cl)CCN3C(=O)Nc2ccc(-c3ccncc3)c3ccccc23)CC1	0.33	144	42%	19.1	–	–	–	–
NCCCC1(CCCN)CCc2cccc(O)c2C1	–	–	–	–	10000	3.16	126	Ki [4]: 2 nM; Ki [6]: 12600 nM; Ki [9]: 316 nM
NCCc1c[nH]c2ccc(C(N)=O)cc12	–	–	–	–	> 5010	–	1000	Ki [10]: 1.26 nM
CC(C)C[C@H]1C(=O)N[C@@H](Cc2ccccc2)[C@]2(O)O[C@@](C)(NC(=O)[C@@H]3C=C4c5cccc6[nH]cc(c56)C[C@H]4N(C)C3)C(=O)N12	1.11	229	138	2	–	6.31	50.1	Ki [11]: 0.0631 nM; Ki [12]: 3.16 nM; Ki [13]: 15.8 nM; Ki [14]: 15.8 nM; Ki [15]: 3.16 nM
NCCc1c[nH]c2ccc(O)cc12	1	–	–	–	–	–	–	–
